Compound activity deposited in PubChem BioAssay by several laboratories.
Runt-CBFb FRET – Runt domain-CBFb interaction inhibition | Q01196+Q13951 | Cerulean-Runt/Venus-CBFb FRET ratio 530/480, 1 h | inhibition, % at 20 µM | actives 0.46% (n = 220,000);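 active = inhibition over about 50% at 20 µM in the single-dose screen, limit read from the data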;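 note: 0% = DMSO wells and 100% = excess unlabeled CBFb competitor control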
Target sequence (Q01196 whole entry, looked up, the tested form may be a part): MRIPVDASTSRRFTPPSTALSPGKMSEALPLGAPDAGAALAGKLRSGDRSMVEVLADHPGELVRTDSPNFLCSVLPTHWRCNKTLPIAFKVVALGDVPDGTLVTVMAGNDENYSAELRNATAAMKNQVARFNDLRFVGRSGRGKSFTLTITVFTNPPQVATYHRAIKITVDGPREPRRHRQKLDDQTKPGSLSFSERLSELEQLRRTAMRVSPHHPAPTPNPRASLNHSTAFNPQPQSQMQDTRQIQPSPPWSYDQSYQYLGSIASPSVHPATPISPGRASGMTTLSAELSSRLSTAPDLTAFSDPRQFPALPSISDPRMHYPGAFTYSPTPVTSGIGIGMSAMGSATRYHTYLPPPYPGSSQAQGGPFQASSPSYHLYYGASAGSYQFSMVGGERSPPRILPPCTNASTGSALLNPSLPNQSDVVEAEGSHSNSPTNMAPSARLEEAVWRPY
Target sequence (Q13951 whole entry, looked up, the tested form may be a part): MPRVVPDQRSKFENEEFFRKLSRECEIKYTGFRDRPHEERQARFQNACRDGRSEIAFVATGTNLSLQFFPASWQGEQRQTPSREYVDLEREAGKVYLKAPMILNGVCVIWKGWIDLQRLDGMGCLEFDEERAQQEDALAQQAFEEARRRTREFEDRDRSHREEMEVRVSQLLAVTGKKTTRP
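Assay system: Cerulean-tagged RUNX1 Runt domain (FRET donor) fusion protein / Amount: 100 nM each of Venus-CBFb and Cerulean-Runt domain / Medium: Tris buffer pH 7.5 with salts and BSA / Also added: Venus-CBFb 100 nM / Schedule: 1 h complex formation plus 1 h compound treatment, room temperature / Signal: FRET fluorescence / Read-out: loss of energy transfer signal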
PERK inh – inhibitors of human PERK kinase; actives 0.17% (n = 220,000); Q9NZJ5; inhibition, % at 5.6 µM; CHO PERK-DD fusion, SEAP luminescence translation reporter;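 active = inhibition above the mean inhibition of all tested compounds plus 3 SD, set separately per screening campaign, cut at about 2.9% in these data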;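 note: PERK kinase domain activated by AP20187 dimerizer at 100 nM; 0% = DMSO with dimerizer and 100% = rapamycin at 8.4 µM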
RanGTP-Imp inh – disruptors of Ran-importin-beta complex formation – biochemical, FRET, CFP-Ran, YFP-importin-beta, homogeneous, primary screen. cell-free CFP-Ran/YFP-importin-beta FRET ratio. inhibition, % (test concentration not listed). actives 1.1% (n = 300,000);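 active = more than half of the replicate wells show a fall in the fluorescence ratio signal beyond about 16%, limit read from the data, passing the limit was not always enough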;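 note: 0% = DMSO wells and 100% = Ran loaded with GDP instead of GTP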
eIF4E-4G inh – inhibitors of eIF4E and eIF4G interaction in translation initiation. TR-FRET eIF4E-eIF4GI(517-606) binding, 2 h. inhibition, % at 21.7 µM. actives 0.37% (n = 220,000). AID 782;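 active = inhibition above about 30%, limit read from the data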;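 note: 0% = full FRET control wells and 100% = background wells lacking eIF4GI fragment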
Runt-SMMHC FRET – Runt domain-CBFb-SMMHC interaction inhibition. Q01196+Q13951. Cerulean-Runt/Venus-CBFb-SMMHC FRET ratio 530/480, 1 h. inhibition, % at 20 µM. actives 0.74% (n = 220,000);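 active = mean inhibition across duplicate retests at 20 µM reaching about 50%, limit read from the data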;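 note: 0% = DMSO wells and 100% = wells with excess untagged CBFb-SMMHC; inhibitors lower the FRET ratio by blocking Runt binding to CBFb-SMMHC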
Hck Nef HTS – blocks Nef-activated human Hck kinase | P08631 | Recombinant Hck-YEEI plus Nef, Z-Lyte FRET kinase assay | inhibition, % at 20 µM | actives 0.68% (n = 220,000) | AID 463187;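 active = Hck-Nef kinase inhibition above about 50%, limit read from the data; inactive = inhibition below that limit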;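 note: 0% = DMSO with Hck plus Nef and 100% = Hck alone without Nef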
* hit, by the source's call; ? = inconclusive; nt = no result shown; [ ] = remark or other dose. This is a sample that favours compounds with a hit; in the whole collection about 2.2% have one here.

SMILES	Runt-CBFb FRET	PERK inh	RanGTP-Imp inh	eIF4E-4G inh	Runt-SMMHC FRET	Hck Nef HTS
CC1CCC2(CC1)NC(=O)N(CC(=O)Nc1nc(-c3ccc(F)cc3)cs1)C2=O (stereo not drawn)	2	0	nt	-20	-6	4
CSc1nnc(-c2cc(Br)ccc2N=Cc2c(C)[nH]n(-c3ccccc3)c2=O)c(=O)[nH]1	5	1	0	-3	-2	22
O=C(Nc1cccc(Cl)c1)c1cc(N=Nc2ccc([N+](=O)[O-])cc2Cl)ccc1O	-4	0	-1	33*	-14	83*
CC1=NN2C(=N)/C(=C\c3cc(C)n(-c4ccccc4)c3C)C(=O)N=C2S1	-7	1	39*	-3	4	25
O=C1CC(c2ccco2)CC(O)=C1C=Nc1cc(Cl)cc(Cl)c1 (stereo not drawn)	33	2	0	52*	12	-2
Cc1ccc(C(=O)N2CCCC2)cc1Br	0	0	4	nt	2	-2
COc1ccc(/C=N/NC(=O)c2ccccc2O)cc1Cn1cc(Cl)cn1	0	0	?	0	2	1
CN1CCN(c2oc(-c3ccccc3)nc2S(=O)(=O)c2ccc(Br)cc2)CC1	nt	nt	1	nt	nt	nt
O=C(O)C(=O)/C(=C\c1cccc2ccccc12)c1ccc2ccccc2n1	19	0	63*	1	80*	1
Cc1ccc(-c2nnc(SCC(=O)n3c4c(c5ccccc53)CCCC4)o2)cc1	2	3.0*	-4	5	0	-2
Cc1ccc(/C=N/n2c(C)n[nH]c2=S)o1	2	2	-1	0	6	0
O=C(NCCN1CCCC1)c1ccc(Cl)cc1	0	0	-3	1	-1	38
Cc1c(C(=O)N2CCCCC2)nn(-c2ccc(Cl)cc2)c(=O)c1C#N	-2	2	0	43*	0	26
COc1ccccc1N=c1oc2cc(O)ccc2cc1C(=O)NCC1CCCO1 (stereo not drawn)	43	-1	174*	1	-10	72*
C=CCn1c(SCc2ccc(Br)cc2F)nc2cc(C(=O)O)ccc2c1=O	nt	nt	-3	nt	nt	nt
COc1cccc(NC(=O)N2CCCC2C(=O)Nc2ccc3c(c2)OCCO3)c1 (stereo not drawn)	1	1	?	1	-3	21
CCOCCOC(=O)C1=C(C)Nc2ccc(C)cc2S1	2	0	23*	-3	11	8
CCN1/C(=C/C=C/C=C/c2sc3ccccc3[n+]2CC)Sc2ccccc21	17	-1	0	-175	20	-23
Nc1c(C(=O)OCC2CCCO2)c2nc3ccccc3nc2n1C1CCCC1 (stereo not drawn)	33	-1	13	nt	85*	21
c1nc(N2CCC3(CC2)OCCO3)c2[nH]cnc2n1	-2	1	1	-1	1	5
O=C(CCc1ccccc1)NCC(=O)N/N=C/c1ccc(O)cc1O	6	3.4*	-2	-8	4	19
O=c1[nH][nH]c(=S)n1C1CCCCC1	29	1	0	44*	55	-161
Cc1nn(C)c(C(=O)N2CCN(C(=O)c3ccco3)CC2)c1[N+](=O)[O-]	-3	1	1	5	-4	-1
Cc1cccn2c(=O)c3cc(C#N)c(=N)n(CC4CCCO4)c3nc12 (stereo not drawn)	nt	1	nt	nt	nt	26
O=C(CCCC(=O)N/N=C/c1ccccc1C(=O)O)N/N=C/c1ccccc1C(=O)O	-1	3.5*	6	-4	-2	-5
SMILES	Runt-CBFb FRET	PERK inh	RanGTP-Imp inh	eIF4E-4G inh	Runt-SMMHC FRET	Hck Nef HTS
CCCCc1ccc(NC(=S)NCc2cccs2)cc1	-3	-1	-5	1	-1	2
Cc1nn(-c2ccccc2)c2sc(C(=O)NNC(=O)COc3ccccc3)cc12	121*	-1	1	3	128	12
COc1cc(S(=O)(=O)Nc2cccc(C(=O)O)c2)c(OC)cc1Cl	0	1	9	2	-6	-1
O=C(Nc1cccc(/C=C/c2nc3ccccc3c(=O)[nH]2)c1)c1ccccc1Cl	-1	-2	3	6	-5	23
Cc1ccc(S(=O)(=O)NCC(=O)N(CC(=O)NCC2CCCO2)C2CCCC2)cc1 (stereo not drawn)	-2	1	-3	91*[fluorescence artefact?]	-3	2
COc1cc(/C=N\NC(=O)c2ccc(-c3ccccc3)cc2)ccc1OCC(N)=O	nt	nt	-1	nt	nt	nt
